From ChEMBL document CHEMBL1124387, “Cardiotonic agents. 9. Synthesis and biological evaluation of a series of (E)-4,5-dihydro-6-[2-[4-(1H-imidazol-1-yl)phenyl]ethenyl]-3 (2H)-pyridazinones: a novel class of compounds with positive inotropic, antithrombotic, and vasodilatory activities for the treatment of congestive heart failure” (J Med Chem, 1989) come the findings set out here.

In test [1] the test system is Canis familiaris. Put plainly: Hemodynamic activity in anesthetized dog as percent change in left ventricular myocardial activity from baseline (2271 mmHg/s) at 0.003 mg/kg administered intravenously. The format is functional, Canis lupus familiaris, Heart left ventricle. The following applies: route intravenous. The gist of the method:
(§1)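 Acutely instrumented anesthetized dogs (n = 6), 30-min control period. Compound in 0.9% saline, or dilute HCl diluted with saline, at 0.1 mL/kg iv over 1 min. At least four ascending half-log doses, 10 min apart, one compound per animal. Recorded: LV dP/dtmax, heart rate, aortic pressure and forelimb resistance. Values are maximum response from control average ± SEM.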

For another test, the species on record is Homo sapiens. As to the kind of experiment: In vitro inhibition of ADP stimulated platelet aggregation in human thrombocyte enriched plasma. It is filed as functional. The procedure, abridged: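 Human platelet-rich plasma from aspirin/NSAID-free donors, adjusted to 250 000 platelets/μL with platelet-poor plasma. Drug in DMSO/saline (1% DMSO final) was added before ADP or collagen, with doses set by titration. Read-out was aggregation extent (ADP, curve height) or rate (collagen, major slope) as % of saline control.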

A short description of test [2]: Inhibition of phosphodiesterase 3 from guinea pig cardiac tissue at 1*10e-7-1*10e-4 M. More on the design: species or system Cavia porcellus. The procedure, abridged: (§2)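 Fraction III cAMP-PDE from guinea pig heart or human platelets. Substrate [3H]cyclic AMP 1.0 μM at 30°C, with hydrolysis held to ≤10-20% and kept linear over 30 min. Compounds in DMSO, 2.5% final.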

In test [3] the test system is Canis familiaris. As to the kind of experiment: Cardiovascular activity in presence of beta-adrenoceptor blockade in dogs as percent change in forelimb vascular resistance from base line (4.71 mmHg/mL/min) at 0.01 mg/kg before nadolol administration.
The next test addresses Phosphodiesterase 3 (Homo sapiens, UniProt Q14432+Q13370). Put plainly: Inhibition of phosphodiesterase 3 from human platelets at 1*10e-7-1*10e-4 M. The gist of the method: as §2
Test [4] deals with Canis familiaris. As to the kind of experiment: Hemodynamic activity in anesthetized dog as percent change in heart rate from baseline (152 bpm) at 0.3 mg/kg administered intravenously. As to conditions: route intravenous. It is filed as functional, Canis lupus familiaris. The procedure, abridged: as §1
Test [5] relates to Canis familiaris. Put plainly: Cardiovascular activity in presence of beta-adrenoceptor blockade in dogs as percent change in blood pressure from base line (116/94 mmHg) at 0.01 mg/kg dose before nadolol administration; -9/-11.
In test [6] the test system is Canis familiaris. Put plainly: Hemodynamic activity in anesthetized dog as percent change in left ventricular myocardial activity from baseline (2271 mmHg/s) at 0.01 mg/kg administered intravenously. It is filed as functional, Canis lupus familiaris, Heart left ventricle. The following applies: route intravenous. The gist of the method:
as §1

In test [7] the test system is Canis familiaris. As to the kind of experiment: Hemodynamic activity in anesthetized dog as percent change in fore limb resistance from baseline (2.77 mmHg/mL/min) at 0.3 mg/kg administered intravenously. The format is functional, Canis lupus familiaris. The following applies: route intravenous. The gist of the method:
as §1

The subject of test [8] is Canis familiaris. Put plainly: Percentage increase in left ventricular contractility in anesthetized dog. It is filed as functional, Canis lupus familiaris, Heart left ventricle.
Test [9] relates to Canis familiaris. Put plainly: Hemodynamic activity in anesthetized dog as percent change in heart rate from baseline (152 bpm) at 0.01 mg/kg administered intravenously. It is filed as functional, Canis lupus familiaris. The following applies: route intravenous. The procedure, abridged: as §1
The test system of test [10] is Canis familiaris. As to the kind of experiment: Hemodynamic activity in anesthetized dog as percent change in fore limb resistance from baseline (2.77 mmHg/mL/min) at 0.03 mg/kg administered intravenously. It is filed as functional, Canis lupus familiaris. The following applies: route intravenous. The procedure, abridged: as §1

As usually defined, the IC50 is the point on the concentration scale where inhibition reaches its midpoint. A low value points to greater potency in that assay.

As to `CC1CC(=O)NN=C1/C=C/c1ccc(-n2ccnc2)cc1.Cl` (configuration not stated), the Change with Canis familiaris [1] is recorded as 19%; in the test on Canis familiaris [3] it was -19%; with Canis familiaris [4], 33%; in the test on Canis familiaris [5], -9%; in the test on Canis familiaris [6], 65%; in the test with Canis familiaris [7] it was -54%. Moreover, the Change with Canis familiaris [9] was 12%; in the test on Canis familiaris [10] it was -49%. For the same compound, the 50% inhibitory concentration (IC50) is 300 nM in the test listed under Homo sapiens, 250 nM in [2] and 77 nM at Phosphodiesterase 3. In the test on Canis familiaris [8], this compound had an Increase of 19%.
